Measured values from ChEMBL document CHEMBL1144333, “Dipyridyl amides: potent metabotropic glutamate subtype 5 (mGlu5) receptor antagonists” (Bioorg Med Chem Lett, 2005).

How the values were obtained:
[1] = target: T1, Metabotropic glutamate receptor 5 (Homo sapiens, UniProt P41594); test: Inhibitory concentration against human recombinant metabotropic glutamate receptor 5 (mGlu5) in Ltk cells determined using fluorescence detection method; format: cell-based
Outline: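 Automated functional Ca2+ flux assay in Ltk cells stably expressing human recombinant mGlu5. Changes in cytosolic Ca2+ were read by fluorescence with the Ca2+-sensitive dye fura-2. IC50 values are means of two to three experiments.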

[2] = Modest half life in rat was determined; format: ADME; settings: in vivo
[3] = High plasma clearance in rat was determined; format: ADME, organism-based; settings: read-out: Clp
[4] = target: T1, Metabotropic glutamate receptor 5; test: Inhibitory concentration against human recombinant metabotropic glutamate receptor 5 (mGlu5) in Ltk cells determined using fluorescence detection method; IA=Inactive; format: cell-based
Outline: (§1)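 Automated functional Ca2+ flux assay in Ltk cells stably expressing human recombinant mGlu5. Changes in cytosolic Ca2+ were read by fluorescence with the Ca2+-sensitive dye fura-2. IC50 values are means of two to three experiments. Compounds were called not active when IC50 > 10 μM.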

[5] = target: T1, Metabotropic glutamate receptor 5; test: Inhibitory concentration against human recombinant metabotropic glutamate receptor 5 (mGlu5) in Ltk cells determined using fluorescence detection method; NA=Not Active; format: cell-based; outline: as §1
[6] = Low oral bioavailability was determined; format: ADME, organism-based; settings: rat, in vivo
[7] = Modest half life was determined; format: ADME; settings: rat
[8] = High plasma clearance was determined; format: ADME, organism-based; settings: rat, read-out: Clp
[9] = Modest half life in rat was determined; LOQ = limit of quantitation; format: ADME; settings: in vivo
[10] = Oral bioavailability in rat; LOQ = limit of quantitation; format: ADME, organism-based; settings: in vivo

T1 sequence (P41594 whole entry): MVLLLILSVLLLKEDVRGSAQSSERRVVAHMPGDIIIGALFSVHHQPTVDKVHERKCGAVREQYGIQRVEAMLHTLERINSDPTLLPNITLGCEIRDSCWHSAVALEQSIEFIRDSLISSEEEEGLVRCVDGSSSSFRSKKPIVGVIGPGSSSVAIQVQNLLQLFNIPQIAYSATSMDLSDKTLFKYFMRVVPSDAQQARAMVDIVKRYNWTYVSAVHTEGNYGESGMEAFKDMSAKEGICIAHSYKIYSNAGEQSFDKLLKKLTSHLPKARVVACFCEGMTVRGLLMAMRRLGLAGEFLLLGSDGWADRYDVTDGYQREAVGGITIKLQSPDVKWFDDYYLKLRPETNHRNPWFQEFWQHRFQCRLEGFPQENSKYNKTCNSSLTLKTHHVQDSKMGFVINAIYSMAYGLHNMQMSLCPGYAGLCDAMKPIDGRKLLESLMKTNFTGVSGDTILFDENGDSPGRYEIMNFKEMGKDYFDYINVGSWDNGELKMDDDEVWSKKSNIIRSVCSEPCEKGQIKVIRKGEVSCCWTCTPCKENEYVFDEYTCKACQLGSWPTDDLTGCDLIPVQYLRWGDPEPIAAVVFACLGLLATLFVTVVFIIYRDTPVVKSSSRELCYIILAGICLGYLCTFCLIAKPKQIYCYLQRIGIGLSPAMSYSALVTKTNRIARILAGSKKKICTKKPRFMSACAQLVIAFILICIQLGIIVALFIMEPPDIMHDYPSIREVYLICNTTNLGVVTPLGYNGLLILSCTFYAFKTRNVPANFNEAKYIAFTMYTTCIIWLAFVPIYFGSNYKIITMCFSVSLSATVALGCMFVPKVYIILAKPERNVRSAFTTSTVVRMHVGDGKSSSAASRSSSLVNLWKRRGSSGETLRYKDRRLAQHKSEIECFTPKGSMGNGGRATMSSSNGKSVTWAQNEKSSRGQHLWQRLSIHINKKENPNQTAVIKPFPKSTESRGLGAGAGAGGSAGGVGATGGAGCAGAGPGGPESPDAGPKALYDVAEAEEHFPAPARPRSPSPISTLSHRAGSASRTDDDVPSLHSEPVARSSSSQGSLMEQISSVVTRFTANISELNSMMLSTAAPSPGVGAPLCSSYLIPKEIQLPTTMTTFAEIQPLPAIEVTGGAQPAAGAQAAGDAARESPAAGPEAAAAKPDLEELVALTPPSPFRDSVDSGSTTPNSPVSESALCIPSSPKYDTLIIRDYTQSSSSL

IC50 [1] [nM] | SMILES | further results
5 | Cc1cccc(NC(=O)c2nc(Cl)cnc2N)n1 | –
11 | Cc1cccc(NC(=O)c2nc(C)ccc2Nc2cccnc2)n1 | half-life [2]: 75 min; clearance [3]: 176 mL/min/kg
8 | Cc1cccc(NC(=O)c2nc(C)cnc2N)n1 | –
12 | Nc1ncc(Br)nc1C(=O)Nc1ccccn1 | –
– | O=C(Nc1ccccn1)c1cccc(Br)c1 | IC50 [4]: Not Active
165 | Cc1cncc(C(=O)Nc2ccccn2)n1 | –
– | CN(C)c1ncc(Br)nc1C(=O)Nc1ccccn1 | IC50 [5]: Not Active
– | O=C(Nc1ccccn1)c1cncc(Br)c1 | IC50 [4]: Not Active
158 | CN(C)c1ncc(C(=O)Nc2ccccn2)nc1Cl | –
28 | Cc1cnc(N)c(C(=O)Nc2ccccn2)n1 | bioavailability [6]: 20%; half-life [7]: 264 min; clearance [8]: 56 mL/min/kg
145 | CNc1ncc(Cl)nc1C(=O)Nc1ccccn1 | –
103 | Nc1nc(N2CCCCC2)c(Cl)nc1C(=O)Nc1ccccn1 | –
3540 | Nc1nccnc1C(=O)Nc1ccccn1 | –
134 | CN(C)c1nc(N)c(C(=O)Nc2ccccn2)nc1Cl | –
3800 | Nc1nc(N)c(C(=O)Nc2ccccn2)nc1Cl | –
– | Cc1cccc(N(C)C(=O)c2nc(C)cnc2N)n1 | IC50 [4]: Not Active
23 | CC(C)Nc1nc(N)c(C(=O)Nc2ccccn2)nc1Cl | –
22 | Cc1cccc(NC(=O)c2nc(C)ccc2N)n1 | –
11 | Nc1ncc(Cl)nc1C(=O)Nc1ccccn1 | –
21 | Cc1cccc(NC(=O)c2cccc(Br)n2)n1 | –
5080 | CN(C)c1cnc(C(=O)Nc2ccccn2)c(N)n1 | –
105 | Cc1ccc(O)c(C(=O)Nc2cccc(C)n2)c1 | –
254 | O=C(Nc1ccccn1)c1cncc(Cl)n1 | –
7 | Cc1cccc(NC(=O)c2nc(C)ccc2O)n1 | T1/2 [9]: Limit of quantification; clearance [3]: > 100 mL/min/kg; F [10]: Limit of quantification
32 | Cc1cccc(NC(=O)c2cccc(C)n2)n1 | –
– | O=C(Nc1ccccn1)c1cnccn1 | IC50 [5]: Not Active
